Experimental data as given in article PMC5543507 (Cancer Science, 2017).
Several values for one entry are separate records, joined by “and”; a condition that tells them apart may be missing. Identical values can stand only once. Marks after values point to notes of the source that are not given here.

Key:
[1] = system: GLI1 expression; assay: GLI1 expression in normal skin biopsies; assay type: in vivo, Japanese patients; conditions: for Downregulation of GLI1 expression from skin biopsies: steady state (Cycle 1 Day 21 vs screening)
Method in brief: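 Adults with advanced hematologic malignancies received once-daily oral test compound at 25, 50 or 100 mg in 28-day cycles, after a single lead-in dose on Day −5. Normal skin biopsies were taken at screening and on Cycle 1 Day 21. Expression of Hh pathway-regulated genes was measured relative to baseline, matched to PK sampling where possible, and summarised graphically and descriptively.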

[2] = system: select advanced hematologic malignancies; assay: Preliminary clinical activity by disease-specific response criteria; assay type: in vivo, Japanese patients
Method in brief: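 Patients aged ≥20 years had refractory, resistant or intolerant MDS, MF, CMML, CML or AML. They took oral test compound once daily at 25, 50 or 100 mg in 28-day cycles, after a lead-in dose on Day −5. Response was judged by disease-specific criteria and summarised with descriptive statistics.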

[3] = system: Japanese patients with select advanced hematologic malignancies; assay: Safety: adverse events and dose-limiting toxicities, phase I trial of glasdegib; assay type: in vivo
Method in brief: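 Once-daily oral dosing at 25, 50 or 100 mg followed a 3 + 3 design. AEs, serious AEs and laboratory tests were monitored until 28 days after the last dose or until drug-related toxicities resolved, graded by NCI CTCAE v4.0. DLT window: Day −5 to Cycle 1 Day 28. DLTs: grade ≥3 nonhematologic toxicity; myelosuppression lasting ≥42 days; grade ≥3 QTc prolongation (≥501 ms).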

[4] = system: patients with select advanced myeloid malignancies and solid tumors; conditions: phase I dose-escalation study, United States and Italy; cited from earlier work
[5] = system: solid tumors; conditions: glasdegib monotherapy; cited from earlier work
[6] = system: hematologic malignancies; conditions: cited from earlier work
[7] = system: GLI1 expression; conditions: advanced solid tumors; 80–640 mg; cited from earlier work
[8] = system: SMO; conditions: preclinical studies; cited from earlier work
[9] = system: leukemic stem cell (LSC) burden in xenograft models; conditions: cited from earlier work
[10] = 5–600 mg dose range; cited from earlier work
[11] = Plasma pharmacokinetics after single and multiple oral doses; assay type: in vivo, Japanese patients; conditions: for half-life / AUC(0-inf) / Tmax / Vd/F: human, plasma; for C trough: multiple dose, Cycle 1/Day 21; for C trough / CL/F: geometric mean (geometric %CV); for CL/F: single dose
Method in brief: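 Dosing was oral, once daily, at 25, 50 or 100 mg (3 + 3 design), with a single lead-in dose on Day −5. Serial blood was drawn on Day −5 and on Cycle 1 Days 1, 8, 15 and 21, then on Day 1 of later cycles. Plasma drug was assayed by a validated method (LLOQ 3.00 ng/mL). Cmax, Tmax and AUC came from noncompartmental analysis.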

## CN1CC[C@@H](NC(=O)Nc2ccc(C#N)cc2)C[C@@H]1c1nc2ccccc2[nH]1 [glasdegib]
[1]; 50 mg group
  Downregulation of GLI1 expression from skin biopsies: > 80%
[1]; 100 mg group
  Downregulation of GLI1 expression from skin biopsies: > 80%
[1]; steady state, 25-mg group
  Marked downregulation of GLI1 expression from skin biopsies: not observed
[2]; 25 mg
  AML patients achieving stable disease: 1 patients
  MDS patients achieving stable disease: 1
[2]; 50 mg
  AML patients achieving stable disease: 1 patients
[2]; 100 mg
  MDS patients achieving stable disease: 1
[2]; 100-mg group
  AML patients achieving stable disease: 2 patients
[2]; 100-mg group, 8% of 13
  AML patients with morphological complete remission as best response: 1 patient
[2]; all dose groups, 31%
  AML patients achieving stable disease: Four
[3]; 50 mg group
  Permanent discontinuation of treatment due to AE: 3 patients
[3]; 100 mg group
  Permanent discontinuation of treatment due to AE: 1 patient
[3]; 9 of 13 patients with treatment-related AE
  Severity of treatment-emergent, treatment-related AE: 1–3 grade
[3]; 13 patients, 8%
  Leukopenia, grade 4 treatment-emergent AE: 1 n
  Neutropenia, grade 4 treatment-emergent AE: 1 n
  Reduced platelet count, grade 4 treatment-emergent AE: 1 n
  Thrombocytopenia, grade 4 treatment-emergent AE: 1 n
[3]; 13 patients, 15%
  Anemia, grade 3 treatment-emergent all-causality AE: 2 n
  Hypokalemia, grade 3 treatment-emergent all-causality AE: 2 n
  Thrombocytopenia, grade 3 treatment-emergent all-causality AE: 2 n
[3]; 13 patients, 23%, grade 1 muscle cramp, grade 1 dysgeusia, grade 1–3 pyrexia
  Treatment temporarily discontinued or dose reduced due to a treatment-related AE: 3 patients
[3]; 13 patients, 25, 50 and 100 mg q.d., Day −5 to Day 28 of Cycle 1
  First-cycle dose-limiting toxicities (DLT): No DLT were observed
[3]; 50-mg group
  Temporary discontinuations for an all-cause AE: 1 patient
[3]; 100-mg group, 23%
  Temporary discontinuations for an all-cause AE: 3 patients
[3]; N = 13
  Grade 4 or 5 treatment-related adverse events: No grade 4 or 5 treatment‐related adverse events were reported in this study.
  Pyrexia, grade 3 treatment-related: a One patient experienced grade 3 treatment‐related pyrexia.
[3]; N = 13, 25, 50 and 100 mg q.d. oral pooled
  Any adverse event, treatment-emergent all-causality, all grades: 13 (100.0) n (%)
[3]; N = 13, all doses pooled
  Alopecia, all-causality, all grades: 4 (30.8) n (%)
  Alopecia, all-causality, ≥Grade 3: 0 n (%)
  Alopecia, treatment-related, Grade 3: 0 n (%)
  Alopecia, treatment-related, all grades: 4 (30.8) n (%)
  Any adverse event, treatment-emergent all-causality, ≥Grade 3: 7 (53.8) n (%)
  Any adverse event, treatment-emergent treatment-related, all grades: 9 n (%) and 9 (69.2) n (%)
  Any adverse event, treatment-related, Grade 3: 1 (7.7) ^a n (%)
  Blood creatinine phosphokinase increased, all-causality, all grades: 3 (23.1) n (%)
  Blood creatinine phosphokinase increased, all-causality, ≥Grade 3: 0 n (%)
  Blood creatinine phosphokinase increased, treatment-related, Grade 3: 0 n (%)
  Blood creatinine phosphokinase increased, treatment-related, all grades: 3 (23.1) n (%)
  Constipation, all-causality, all grades: 6 (46.2) n (%)
  Constipation, all-causality, ≥Grade 3: 0 n (%)
  Constipation, treatment-related, Grade 3: 0 n (%)
  Constipation, treatment-related, all grades: 3 (23.1) n (%)
  Decreased appetite, all-causality, all grades: 6 (46.2) n (%)
  Decreased appetite, all-causality, ≥Grade 3: 0 n (%)
  Decreased appetite, treatment-related, Grade 3: 0 n (%)
  Decreased appetite, treatment-related, all grades: 4 (30.8) n (%)
  Diarrhea, all-causality, all grades: 3 (23.1) n (%)
  Diarrhea, all-causality, ≥Grade 3: 0 n (%)
  Diarrhea, treatment-related, Grade 3: 0 n (%)
  Diarrhea, treatment-related, all grades: 3 (23.1) n (%)
  Dysgeusia, all-causality, all grades: 9 (69.2) n (%)
  Dysgeusia, all-causality, ≥Grade 3: 0 n (%)
  Dysgeusia, treatment-related, Grade 3: 0 n (%)
  Dysgeusia, treatment-related, all grades: 9 (69.2) n (%)
  Fatigue, all-causality, all grades: 3 (23.1) n (%)
  Fatigue, all-causality, ≥Grade 3: 0 n (%)
  Hypokalemia, all-causality, all grades: 3 (23.1) n (%)
  Hypokalemia, all-causality, ≥Grade 3: 2 (15.4) n (%)
  Muscle spasms, all-causality, all grades: 6 (46.2) n (%)
  Muscle spasms, all-causality, ≥Grade 3: 0 n (%)
  Muscle spasms, treatment-related, Grade 3: 0 n (%)
  Muscle spasms, treatment-related, all grades: 5 (38.5) n (%)
  Pyrexia, all-causality, all grades: 6 (46.2) n (%)
  Pyrexia, all-causality, ≥Grade 3: 1 (7.7) n (%)
  Thrombocytopenia, all-causality, all grades: 3 (23.1) n (%)
  Thrombocytopenia, all-causality, ≥Grade 3: 3 (23.1) n (%)
  Weight decreased, all-causality, all grades: 3 (23.1) n (%)
  Weight decreased, all-causality, ≥Grade 3: 0 n (%)
[3]; dose levels tested (25–100 mg)
  Overall safety and tolerability: safe and well tolerated
[3]; doses up to 100 mg q.d.
  Maximum tolerated dose: not reached
[4]
  Tolerability: well tolerated
[5]
  Patients with prolonged (≥6 months) stabilization of disease: 13%
  Patients with stable disease: 35%
[6]; European and American patients with hematologic malignancies
  Patients with some suggestion of clinical activity: 23 of 47
[6]; phase I dose-escalation study, United States and Italy
  Patients with preliminary clinical activity: approximately half
[7]
  Downregulation of GLI1 expression in surrogate tissue: > 80%
[8]
  Inhibition of SMO in vitro: inhibited SMO in vitro
[9]; preclinical studies
  Antitumor activity in vivo: significant antitumor activity
[9]; xenograft models
  Leukemic stem cell (LSC) burden: significant reduction
[10]
  Dose proportionality of pharmacokinetics: dose‐proportional
[11]; 25–100 mg
  Dose proportionality of maximum plasma concentration and exposure: broadly dose‐proportional
[11]; oral
  half-life: 20.7 ± 7.7 h
[11]; po, 25 mg
  AUC(0-inf): 3350 ng·h/mL
  Tmax: 2 h
  Vd/F: 165 L
  half-life: 15.3 h
[11]; po, 50 mg
  AUC(0-inf): 9590 ng·h/mL
  Tmax: 4 h
  Vd/F: 225 L
  half-life: 30.3 h
[11]; po, 100 mg
  AUC(0-inf): 13100 ng·h/mL
  Tmax: 2 h
  Vd/F: 184 L
  half-life: 17.1 h
[11]; 50 mg q.d.
  C trough: 240 (37) ng/mL
[11]; 100 mg q.d.
  C trough: 343 (35) ng/mL
[11]; 25 mg oral
  CL/F: 7.47 (68) L/h
[11]; 50 mg oral
  CL/F: 5.22 (64) L/h
[11]; 100 mg oral
  CL/F: 7.63 (20) L/h
